Laboratory results reported in ChEMBL document CHEMBL1125331, “6-Hydroxy-3-n-propyl-2,3,4,5-tetrahydro-1H-3-benzazepine and analogs: new centrally acting 5-HT1A receptor agonists” (J Med Chem, 1992).
pIC50: −log10 of the molar value.

Tests used:
[1] = molecular target: T1, 5-hydroxytryptamine receptor 1A (Rattus norvegicus, UniProt P19327); assay: Inhibitory activity against 5-hydroxytryptamine 1A receptor in rats, using [3H]8-OH-DPAT as radioligand
T1 sequence (P19327 whole entry): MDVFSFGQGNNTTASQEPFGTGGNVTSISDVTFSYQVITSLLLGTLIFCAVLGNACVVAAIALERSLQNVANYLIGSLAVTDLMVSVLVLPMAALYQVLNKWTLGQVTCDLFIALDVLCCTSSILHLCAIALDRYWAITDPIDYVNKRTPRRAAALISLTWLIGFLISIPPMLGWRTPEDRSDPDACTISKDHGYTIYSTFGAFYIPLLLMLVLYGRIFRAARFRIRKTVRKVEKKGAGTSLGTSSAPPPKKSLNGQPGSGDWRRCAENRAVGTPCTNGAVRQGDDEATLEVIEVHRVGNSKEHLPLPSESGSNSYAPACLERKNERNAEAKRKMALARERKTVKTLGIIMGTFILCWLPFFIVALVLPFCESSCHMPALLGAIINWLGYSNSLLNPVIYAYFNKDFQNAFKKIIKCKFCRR
Method in brief: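 Rat whole-brain membranes (minus brainstem and cerebellum) in 50 mM Tris pH 8.0 with 120 mM NaCl, 4 mM CaCl2, 4 mM MgCl2 and 10 μM pargyline. Rapid filtration, then scintillation counting. Nonspecific binding defined with 10 μM 5-HT. IC50 by semi-log plot and linear regression.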

[2] = molecular target: D(2) dopamine receptor (Rattus norvegicus, UniProt P61169); assay: Inhibitory activity against Dopamine receptor D2 in rats using [3H]spiperone as radioligand
Method in brief: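 Rat striatal membranes in 50 mM potassium phosphate buffer pH 7.4 were incubated with 0.5 nM [3H]spiperone for 10 min at 37 °C. Specific binding was defined with 10 μM 6,7-ADTN.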

[3] = system: Rattus norvegicus; assay: Effect evaluated in vivo on 5-HTP accumulation in limbic system at a dose 3.1 umol/kg (p.o.); assay type: functional
Method in brief: (§1)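 Oral dosing in male Sprague-Dawley rats (200–300 g) pretreated with reserpine 5 mg/kg sc 18 h before. After decarboxylase inhibition with NSD 1015, brain 5-HTP or dopa accumulation (HPLC-electrochemical detection) indexed 5-HT synthesis, DA synthesis (limbic) or NE synthesis (hemispheres, mainly cortex).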

[4] = system: Rattus norvegicus; assay: Effect evaluated in vivo on 5-HTP accumulation in limbic system at a dose 3.1 umol/kg (s.c.); assay type: functional
Method in brief: (§2)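 Male Sprague-Dawley rats (200–300 g) were pretreated with reserpine 5 mg/kg sc 18 h before. Test compound was given sc at 5 mL/kg in neutral solution. 5-HT synthesis rate was indexed by […] 5-HTP accumulation after decarboxylase inhibition with NSD 1015, measured by HPLC-electrochemical detection. Dose-response used 4–6 dose levels, n = 4.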

[5] = system: Rattus norvegicus; assay: Effect evaluated in vivo on 5-HTP accumulation in limbic system at a dose 50 umol/kg (p.o.); assay type: functional; method in brief: as §1
[6] = system: Rattus norvegicus; assay: Effect evaluated in vivo on 5-HTP accumulation in rats limbic system at a dose 50 umol/kg (s.c.); assay type: functional; method in brief: as §2
[7] = system: Rattus norvegicus; assay: Effect evaluated in vivo on 5-HTP accumulation in NE-rich hemispheres at a 0.78 dose uM/kg(sc); assay type: functional
Method in brief: (§3)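 Male Sprague-Dawley rats (200–300 g) were pretreated with reserpine 5 mg/kg sc 18 h beforehand. Test drug was given at neutral pH, 5 mL/kg. Aromatic amino acid decarboxylase was blocked with NSD 1015. 5-HTP in the dissected brain region was assayed by HPLC with electrochemical detection.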

[8] = system: Rattus norvegicus; assay: Effect evaluated in vivo on 5-HTP accumulation in NE-rich hemispheres at a 0.80 dose uM/kg(po); assay type: functional; method in brief: as §3
[9] = system: Rattus norvegicus; assay: Effect evaluated in vivo on 5-HTP accumulation in corpus striatum at a dose 12.5 umol/kg (p.o.); assay type: functional; method in brief: as §3
[10] = system: Rattus norvegicus; assay: Effect evaluated in vivo on 5-HTP accumulation in corpus striatum at a dose 12.5 umol/kg (s.c.); assay type: functional; method in brief: as §3
[11] = system: Rattus norvegicus; assay: Effect evaluated in vivo on 5-HTP accumulation in corpus striatum at a dose 3.1 umol/kg (p.o.); assay type: functional; method in brief: as §3
[12] = system: Rattus norvegicus; assay: Effect evaluated in vivo on 5-HTP accumulation in corpus striatum at a dose 3.1 umol/kg (s.c.); assay type: functional; method in brief: as §3
[13] = system: Rattus norvegicus; assay: Effect evaluated in vivo on 5-HTP accumulation in corpus striatum at a dose 50 umol/kg (p.o.); assay type: functional; method in brief: as §3
[14] = system: Rattus norvegicus; assay: Effect evaluated in vivo on 5-HTP accumulation in corpus striatum after perioral administration; assay type: functional; method in brief: as §3
[15] = system: Rattus norvegicus; assay: Effect evaluated in vivo on 5-HTP accumulation in limbic system after perioral administration; assay type: functional; method in brief: as §3
[16] = system: Rattus norvegicus; assay: Effect evaluated in vivo on 5-HTP accumulation in limbic system after subcutaneous administration; assay type: functional; settings: sc; method in brief: as §3
[17] = system: Rattus norvegicus; assay: Effect evaluated in vivo on 5-HTP accumulation synthesis in NE-rich hemispheres after perioral administration; assay type: functional; method in brief: as §1
[18] = system: Rattus norvegicus; assay: Effect evaluated in vivo on NE synthesis in NE-rich hemispheres after subcutaneous administration; assay type: functional; settings: sc
Method in brief: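 Rats pretreated with reserpine 5 mg/kg sc 18 h before received test compound sc at 5 mL/kg in neutral solution. After decarboxylase inhibition with NSD 1015, dopa accumulation in hemispheres (mainly cortex) was measured by HPLC-electrochemical detection as an index of NE synthesis. Dose-response used 4–6 dose levels, n = 4.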

[19] = system: Rattus norvegicus; assay: Effect evaluated in vivo on 5-HTP accumulation in limbic system at a dose 0.78 umol/kg (s.c.); assay type: functional; method in brief: as §3
[20] = system: Rattus norvegicus; assay: Effect evaluated in vivo on 5-HTP accumulation in limbic system at a dose 0.80 umol/kg (p.o.); assay type: functional; method in brief: as §1
[21] = system: Rattus norvegicus; assay: Effect evaluated in vivo on 5-HTP accumulation in limbic system at a dose 12.5 umol/kg (p.o.); assay type: functional; method in brief: as §1
[22] = system: Rattus norvegicus; assay: Effect evaluated in vivo on 5-HTP accumulation in limbic system at a dose 12.5 umol/kg (s.c.); assay type: functional; method in brief: as §2
[23] = system: Rattus norvegicus; assay: Effect evaluated in vivo on 5-HTP accumulation in NE-rich hemispheres at a 12.5 dose uM/kg(po); assay type: functional; method in brief: as §3
[24] = system: Rattus norvegicus; assay: Effect evaluated in vivo on 5-HTP accumulation in NE-rich hemispheres at a 12.5 dose uM/kg(sc); assay type: functional; method in brief: as §3
[25] = system: Rattus norvegicus; assay: Effect evaluated in vivo on 5-HTP accumulation in NE-rich hemispheres at a 3.1 dose uM/kg(po); assay type: functional; method in brief: as §3
[26] = system: Rattus norvegicus; assay: Effect evaluated in vivo on 5-HTP accumulation in NE-rich hemispheres at a 3.1 dose uM/kg(sc); assay type: functional; method in brief: as §3
[27] = system: Rattus norvegicus; assay: Effect evaluated in vivo on 5-HTP accumulation in NE-rich hemispheres at a 50 dose uM/kg(po); assay type: functional; method in brief: as §3
[28] = system: Rattus norvegicus; assay: Effect evaluated in vivo on 5-HTP accumulation in NE-rich hemispheres at a 50 dose uM/kg(sc); assay type: functional; method in brief: as §3
[29] = system: Rattus norvegicus; assay: Effect evaluated in vivo on 5-HTP accumulation in corpus striatum after subcutaneous administration; assay type: functional; settings: sc; method in brief: as §3
[30] = system: Rattus norvegicus; assay: Effect evaluated in vivo on 5-HTP accumulation in corpus striatum at a dose 0.78 umol/kg (s.c.); assay type: functional; method in brief: as §3
[31] = system: Rattus norvegicus; assay: Effect evaluated in vivo on 5-HTP accumulation in corpus striatum at a dose 0.80 umol/kg (p.o.); assay type: functional; method in brief: as §3
[32] = system: Rattus norvegicus; assay: The compound was tested in vivo for locomotor activity in rats at 50 umol/kg after perioral administration; assay type: functional
Method in brief: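 Reserpine-pretreated rats (5 mg/kg sc, 18 h before) received test compound orally. Photocell motility counts were accumulated over 30 min, and gross behaviour, including 5-HT syndrome, was observed.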

[33] = system: Rattus norvegicus; assay: The compound was tested in vivo for locomotor activity in rats at 50 umol/kg after subcutaneous administration; assay type: functional
Method in brief: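 Male Sprague-Dawley rats received reserpine 5 mg/kg sc in the neck 18 h before testing. Test compound was given sc in the neck (n = 4). Rats were placed singly in photocell motility meters immediately after dosing, and counts were accumulated over 30 min (tests 9 a.m.–1 p.m.). Gross behaviour, including 5-HT syndrome, was observed throughout.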

D(2) dopamine receptor, sequence (P61169 whole entry): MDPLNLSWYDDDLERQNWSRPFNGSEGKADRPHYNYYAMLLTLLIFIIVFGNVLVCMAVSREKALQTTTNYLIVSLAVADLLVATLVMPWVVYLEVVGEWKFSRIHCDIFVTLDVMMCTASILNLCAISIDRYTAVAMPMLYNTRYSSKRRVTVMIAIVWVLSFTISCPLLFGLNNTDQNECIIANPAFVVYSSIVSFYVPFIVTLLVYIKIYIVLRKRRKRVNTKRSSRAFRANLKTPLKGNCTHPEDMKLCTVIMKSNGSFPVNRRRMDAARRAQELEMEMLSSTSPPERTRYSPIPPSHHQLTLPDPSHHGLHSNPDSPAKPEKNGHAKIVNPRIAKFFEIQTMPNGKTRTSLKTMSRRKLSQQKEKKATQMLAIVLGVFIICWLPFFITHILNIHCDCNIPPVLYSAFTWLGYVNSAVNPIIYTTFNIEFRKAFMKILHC

In the case of `COc1cccc2c1CCN(CC1CC1)CC2`, the pIC50 [1] was 6.92, the pIC50 [2] was 5.12 and the Control [3] was 70%. It also gave a Control [4] of 67%, a Control [5] of 48% and a Control [6] of 42%. The Control [7] was 95%, the Control [8] was 102% and the Control [9] was 77%. It also gave a Control [10] of 60%, a Control [11] of 59% and a Control [12] of 68%. The Control [13] was 48%, the ED50 [14] was 7 µmol/kg and the ED50 [15] was 5.5 µmol/kg. For the same compound, the ED50 [16] was 1.7 µmol/kg, the ED50 [17] was 6.5 µmol/kg and the ED50 [18] was 4 µmol/kg. For the same compound, the Control [19] was 84%, the Control [20] was 101% and the Control [21] was 83%. It also gave a Control [22] of 56%, a Control [23] of 89% and a Control [24] of 85%. It also gave a Control [25] of 75%, a Control [26] of 77% and a Control [27] of 50%. The Control [28] was 43%, the ED50 [29] was 2.5 µmol/kg and the Control [30] was 88%. For the same compound, the Control [31] was 102%, the Locomotor activity [32] was 31 and the Locomotor activity [33] was 107.
